Sequences and labels used below:
B1: tRNA (parent)
chain: CUCUCGGUAGCCAAGUUGGUUUAAGGCGCAAGACUUUAAUUUAUCACUACGAAAUCUUGAGAUCGGGCGUUCGACUCGCCCCCGGGAGAUUUUUUCCUCGAGCAA

Fewer inactive variants are shown than the library holds.

The data set covers variants of B1. Description: nonsense suppression (GFP-seq) (ratio to wild type); higher = more function; SUP4oc tRNA, yeast GFP reporter sort-seq. The method in brief: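 Sorted GFP/RFP bins of yeast were each Illumina-sequenced with a phred ≥30 cutoff; the cells held a genome-integrated ochre-suppressor tRNA variant from a library with ~3% random mutations, a galactose-driven GFP ochre reporter, and RFP. Culture was in raffinose/galactose medium containing 80 mg/L adenine. Nonsense suppression, termed GFPSEQ, is the median GFP/RFP of the bins weighted by each variant's estimated cell share per bin, relative to the unmutated parent tRNA, for variants reaching ≥100 reads and ≥30 cells.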
In the case of A14U G66A, the nonsense suppression is ≤ 0.026.

Take G15C G19C: the nonsense suppression is ≤ 0.026. With G15C A33U G61A, the nonsense suppression was ≤ 0.026. Turning to A14G G19A A31U G66C A74C G78U, the nonsense suppression was ≤ 0.026. Consider A13U G65A, for which the nonsense suppression was ≤ 0.026. For A13U G65U, the nonsense suppression came out at 0.0575. Take A13C U57A G66A: the nonsense suppression is ≤ 0.026. In the case of A13G G61C, the nonsense suppression amounted to 0.0301. For the variant A14U A60C G66A G67A, the nonsense suppression was ≤ 0.026.

Turning to G15A G26U U55A, the nonsense suppression was ≤ 0.026. With A13C U17C U22G G85A, the nonsense suppression stood at 0.81.

As to U16A G78U, the nonsense suppression came out at 0.188. G15U C68U G78C C82G G84A: the nonsense suppression is ≤ 0.026.

For A14U A54C C68A G73C G84A, the nonsense suppression came out at 0.202. On to G15U U71A C82G, for which the nonsense suppression is ≤ 0.026.

Regarding U16C A31G U57C, the nonsense suppression worked out at 0.922. Turning to A13U G69C, the nonsense suppression came out at 0.0304. As to A13U G69A, the nonsense suppression worked out at 0.072. G15A G26U: the nonsense suppression is ≤ 0.026. For A13G G84C, the nonsense suppression is ≤ 0.026.

Take G15C C34A C82G: the nonsense suppression was found to be 0.816. For the variant A14C U16C G19A A23U C29U A30G C72G C82A, the nonsense suppression was ≤ 0.026. Regarding A13U G59U C80G, the nonsense suppression was ≤ 0.026.

Consider G15A C81U, for which the nonsense suppression came to 0.0386. For the variant C12U U22G, the nonsense suppression was 0.745.

On to A14U G18U A23U C27G, for which the nonsense suppression was ≤ 0.026. With A14G G26A G66C, the nonsense suppression is ≤ 0.026. The figure for A13G C56G U71G is ≤ 0.026; for A13C G18C G26U G61C it is ≤ 0.026; for A13C A89G it is 0.122. Turning to U16A A62G U76G, the nonsense suppression was ≤ 0.026.

A13C G61A: the nonsense suppression was determined as 0.852. The figure for A13G A30G is 0.105; for A14G G78A it is 0.0272. For G15A A33G, the nonsense suppression stood at 0.0395. As to G15U A23G G65C, the nonsense suppression was ≤ 0.026. As for A13C U21A, the nonsense suppression stood at 1.19.

For the variant A13C U21C, the nonsense suppression is 1.17. With A13U A14C U35A A60C C72U, the nonsense suppression was ≤ 0.026. Turning to A13U C72G, the nonsense suppression was found to be 0.032. Regarding G15C G65A, the nonsense suppression was ≤ 0.026. Under A13G U16G stands 0.207. With A13G U16A, the nonsense suppression came out at 0.0391. For A13G C80U, the nonsense suppression came to 0.0419. On to A14C U16G U55C, for which the nonsense suppression is ≤ 0.026. Regarding A13U G67A, the nonsense suppression was found to be 0.0502.

In the case of G15A C68U, the nonsense suppression amounted to 0.0272. A13C A87G: the nonsense suppression stood at 0.127.

For A13C A87C, the nonsense suppression stood at 0.0539.

As for A14G A54G, the nonsense suppression is ≤ 0.026. As for A13U U16G C82U, the nonsense suppression stood at 0.377.

For the variant G15C C27G A31C, the nonsense suppression is ≤ 0.026.

A13G A31G: the nonsense suppression turned out to be 0.149. On to U16A U17G, for which the nonsense suppression was 1.16. Take A13C A54G G73C: the nonsense suppression was ≤ 0.026. For the variant G15A G61C, the nonsense suppression amounted to 0.034. Turning to A13C A31C U76A, the nonsense suppression was ≤ 0.026. Turning to U16A C29U, the nonsense suppression came to 0.186. For A14G U57C U58A, the nonsense suppression was ≤ 0.026. With A13U G15A, the nonsense suppression was 0.046. With A14C G65C C80G A87C, the nonsense suppression is ≤ 0.026. Turning to A14C A31U A33U, the nonsense suppression is ≤ 0.026. Under C12U U63A stands 0.697.

Turning to C12U U63G, the nonsense suppression was 0.121. Turning to A13C C72U, the nonsense suppression amounted to 0.23. For the variant A13U A24G G61C, the nonsense suppression turned out to be 0.0375.

Consider A13G G67C C83G, for which the nonsense suppression is ≤ 0.026. In the case of G15C G18U U76G A87G, the nonsense suppression was ≤ 0.026. Under A14U G61A stands 0.0341; under A14C C29U, ≤ 0.026. In the case of A13C C27U, the nonsense suppression turned out to be 0.0494.

With G15A U63G C75G, the nonsense suppression was ≤ 0.026. As for G15C A23G G66A, the nonsense suppression was ≤ 0.026. In the case of G15A U20G, the nonsense suppression was found to be 0.189. A13G A87G: the nonsense suppression stood at 0.14. With G15C G25U, the nonsense suppression is ≤ 0.026. On to A14U A23G A62U G84A, for which the nonsense suppression is ≤ 0.026. For the variant A13U G86A, the nonsense suppression is 0.0315.

On to U16A U22G C79U, for which the nonsense suppression worked out at 0.208. Turning to A13G C64G, the nonsense suppression was ≤ 0.026. Take A14C C68G: the nonsense suppression was ≤ 0.026.

As to A13G U35C U71C, the nonsense suppression is ≤ 0.026. As to A13G U21G C77G, the nonsense suppression is ≤ 0.026. For G15U C29U, the nonsense suppression is ≤ 0.026. On to G15A C80U, for which the nonsense suppression turned out to be 0.167. In the case of A14U A33U C34G G59C, the nonsense suppression was ≤ 0.026. For G15U C68G, the nonsense suppression is ≤ 0.026. Regarding A13C U35G U57C, the nonsense suppression was ≤ 0.026. Take A13G C27A C29G A33U U76C G86U: the nonsense suppression was ≤ 0.026.

Consider A13U C77U, for which the nonsense suppression stood at 0.0452. Turning to G15U U70A G85U, the nonsense suppression is ≤ 0.026.

As for C12U U55C, the nonsense suppression was 0.0665. As to U16C A23G G28U, the nonsense suppression was ≤ 0.026. The figure for U16A A33G is 0.0423; for U16A U76C it is 1.19; for A13C G73A it is 0.394. The figure for A13C G73U is 0.0412; for A14U U63A it is 0.0439. The figure for A14U G25U A30C G65C is ≤ 0.026.

In the case of A13U U57A G65A, the nonsense suppression was ≤ 0.026. On to G15U U55A, for which the nonsense suppression was ≤ 0.026. Consider A13G G85A, for which the nonsense suppression amounted to 0.214.

Turning to A13C C77U, the nonsense suppression is 0.0493. As for A13G U17C A23C C75A G88A, the nonsense suppression is ≤ 0.026. On to A14U G86A, for which the nonsense suppression was ≤ 0.026.

A14U G86C: the nonsense suppression was ≤ 0.026.

With G15A C75A, the nonsense suppression amounted to 0.854.

Turning to U16A G85A, the nonsense suppression stood at 1.03.

As to A14C A31G A74U C80G, the nonsense suppression was ≤ 0.026. Take A14U G85U G88U: the nonsense suppression is ≤ 0.026. As for A13U A54C G66A A74C G86A, the nonsense suppression was ≤ 0.026. As for A14U G15C A60C C79U, the nonsense suppression is ≤ 0.026. For A13C A30U G85A, the nonsense suppression is 0.157. The figure for A13C U55C is 0.827; for A14G G19C C29A C56A G88C it is ≤ 0.026; for A14G A33G G69C it is ≤ 0.026. On to G15A, for which the nonsense suppression was 0.188. As to U16C A54C, the nonsense suppression stood at 1.22.

On to G15A A31U U35C U76G C83U, for which the nonsense suppression is ≤ 0.026.

Turning to U16A U22C, the nonsense suppression stood at 1.08. Under A13C A14U stands 0.206; under G15C G26U U57C G78C, ≤ 0.026. A13U U20A: the nonsense suppression stood at 0.189. Turning to A13C G67A, the nonsense suppression was 0.0799.

For the variant A13U A24G G26C G32C A89C, the nonsense suppression was ≤ 0.026. In the case of G15C A87U, the nonsense suppression is ≤ 0.026. For A13U U16G A33U, the nonsense suppression was 0.0384. For the variant A13C U17G C82U, the nonsense suppression is 0.142.

As for A13U C79U, the nonsense suppression is 0.175. In the case of C12U U35C, the nonsense suppression is 0.0352. For the variant A13C G61U C68U, the nonsense suppression came out at 0.414. For the variant A14G A24C A31G C56G, the nonsense suppression was ≤ 0.026.

On to G15U A23G U55G, for which the nonsense suppression is ≤ 0.026. With A14U A24C, the nonsense suppression came to 0.0284. The figure for A14C C56A C81G is ≤ 0.026; for A13U A31U it is 0.193; for A13U A31G it is 1.22. A13U G15A G73U: the nonsense suppression was ≤ 0.026. For the variant A13C U17A A31G, the nonsense suppression came to 0.849. The figure for A14G G28U G78C is ≤ 0.026; for A14U U16C U58A G61U C72U it is ≤ 0.026; for G15A U21C C82A it is ≤ 0.026. Take G15A G28A C75A: the nonsense suppression is 0.24. G15A U16A: the nonsense suppression amounted to 0.0275. A14U U57G: the nonsense suppression was ≤ 0.026. For the variant U16A A30G, the nonsense suppression came out at 0.312. For A13C C80U, the nonsense suppression was 0.179. On to A14G U17A G25A C29U U63G, for which the nonsense suppression is ≤ 0.026. In the case of A14G A87U, the nonsense suppression is ≤ 0.026. For A13C C75U G85U, the nonsense suppression was found to be 0.333. On to U16A U21G, for which the nonsense suppression is 0.752.

With A13C A60C, the nonsense suppression is 0.29. With A13C A60G, the nonsense suppression came to 0.392. For A13C A60U, the nonsense suppression is 1.07. The figure for A14G A30C G61C A74U is ≤ 0.026; for U16A A24C it is 0.872; for U16A C34G U63C C77G G86C it is ≤ 0.026.

Turning to A13C C68G G88A, the nonsense suppression was ≤ 0.026.

For U16A A54U, the nonsense suppression was determined as 1.06.

As to A13U C81G, the nonsense suppression turned out to be 0.0578. Take A13U C81A: the nonsense suppression was ≤ 0.026. As to A13U A74U, the nonsense suppression is 0.051. A14G U16G C64U: the nonsense suppression was ≤ 0.026. For G15C G28U A62C G86C, the nonsense suppression was ≤ 0.026. Turning to A13G C29A, the nonsense suppression is 0.03.

On to A13C C75U, for which the nonsense suppression was determined as 1.09. Turning to A13C C75G, the nonsense suppression turned out to be 1.15.
